For orientation: IC50 means the concentration needed to halve the response being measured. A lower IC50 goes with inhibition by little substance.

Molecules are shown by their SMILES.

A short description of this assay: Cytotoxicity against human LTEDaro cells after 72 hrs by MTT assay. It counts as functional, cell-based. Summed up: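 LTEDaro cells (long-term estrogen-deprived MCF-7aro) seeded in custom medium for 24 h, then exposed to a range of concentrations in DMSO (final ≤0.1%) for 72 h, with vehicle-matched DMSO controls. Medium then replaced with 0.5 mg/ml MTT for 2 h at 37°C in CO2 incubator; formazan dissolved in DMSO and read at 570 nm; triplicates.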
(Tetrazolium assays rely on reduction of a dye to a coloured formazan, in cell work by metabolically active cells.)
Compound `Cc1ccccc1COc1cc(NC(=O)c2ccccc2)ccc1N(C)S(C)(=O)=O` returned an IC50 of 176 µM.

As for `Cc1cc(C)c(COc2cc(NC(=O)Cc3ccccn3)ccc2N(C)S(C)(=O)=O)c(C)c1`, the IC50 worked out at 51.3 µM.

With `CN(c1ccc(NC(=O)C2CCCCC2)cc1OCc1cc(Cl)ccc1Cl)S(C)(=O)=O`, the half-inhibitory concentration (IC50) turned out to be 1 µM.

Consider `CC(C)c1ccc(COc2cc(NC(=O)Cc3ccncc3)ccc2N(C)S(C)(=O)=O)cc1`, for which the IC50 is 11.5 µM.

`CN(c1ccc(NC(=O)c2ccccc2)cc1OCc1cc(Cl)ccc1Cl)S(C)(=O)=O` showed an IC50 of 2.15 µM.

Compound `Cc1ccccc1COc1cc(NC(=O)Cc2ccncc2)ccc1N(C)S(C)(=O)=O` displayed an IC50 of 11.8 µM.

`Cc1ccccc1COc1cc(NC(=O)Cc2cccnc2)ccc1N(C)S(C)(=O)=O`: half-maximal inhibition (IC50) required 71.5 µM.

In the case of `Cc1cc(C)c(COc2cc(NC(=O)c3ccccc3)ccc2N(C)S(C)(=O)=O)c(C)c1`, the IC50 was found to be 10.3 µM.

Take `Cc1cccc(C)c1COc1cc(NC(=O)C2CCCCC2)ccc1N(C)S(C)(=O)=O`: half-maximal inhibition (IC50) was put at 39.4 µM.

Consider `Cc1cccc(C)c1COc1cc(NC(=O)c2ccccc2)ccc1N(C)S(C)(=O)=O`, for which half-maximal inhibition (IC50) required 16.2 µM.

`Cc1ccc(C)c(COc2cc(NC(=O)Cc3ccncc3)ccc2N(C)S(C)(=O)=O)c1` yielded a half-inhibitory concentration (IC50) of 2.37 µM.

For the compound `Cc1ccc(C)c(COc2cc(NC(=O)Cc3cccnc3)ccc2N(C)S(C)(=O)=O)c1`, inhibition was half-maximal at 1.69 µM (IC50).

`Cc1ccc(C)c(COc2cc(NC(=O)Cc3ccccn3)ccc2N(C)S(C)(=O)=O)c1` gave an IC50 of 174 µM.

Regarding `CC(C)c1ccc(COc2cc(NC(=O)Cc3ccccn3)ccc2N(C)S(C)(=O)=O)cc1`, the IC50 is 11.4 µM.

`Cc1cccc(COc2cc(NC(=O)Cc3ccncc3)ccc2N(C)S(C)(=O)=O)c1` returned an IC50 of 16.1 µM.

`CC(C)c1ccc(COc2cc(NC(=O)Cc3cccnc3)ccc2N(C)S(C)(=O)=O)cc1` registered an IC50 of 8.26 µM.

`CN(c1ccc(NC(=O)Cc2cccnc2)cc1OCc1cc(Cl)ccc1Cl)S(C)(=O)=O`: it took 14.1 µM to reach half-maximal inhibition (IC50).

As to `CN(c1ccc(NC(=O)Cc2ccccn2)cc1OCc1cc(Cl)ccc1Cl)S(C)(=O)=O`, the IC50 was 23.6 µM.

`CCCCCCOc1cc(NC(=O)C2CCCCC2)ccc1N(C)S(C)(=O)=O` yielded an IC50 of 6.98 µM.

On to `Cc1cccc(COc2cc(NC(=O)c3ccccc3)ccc2N(C)S(C)(=O)=O)c1`, for which the IC50 was determined as 16.1 µM.

In turn, `Cc1ccc(C)c(COc2cc(NC(=O)c3ccccc3)ccc2N(C)S(C)(=O)=O)c1` displayed an IC50 of 4.68 µM.

Take `Cc1cccc(C)c1COc1cc(NC(=O)Cc2ccncc2)ccc1N(C)S(C)(=O)=O`: inhibition was half-maximal at 19.9 µM (IC50).

`Cc1cccc(C)c1COc1cc(NC(=O)Cc2cccnc2)ccc1N(C)S(C)(=O)=O` displayed an IC50 of 22.5 µM.

The compound `CCCCCCOc1cc(NC(=O)c2ccccc2)ccc1N(C)S(C)(=O)=O` showed a concentration for half-maximal inhibition (IC50) of 12 µM.

The compound `CCCCCCOc1cc(NC(=O)Cc2ccccn2)ccc1N(C)S(C)(=O)=O` displayed an IC50 of 7.68 µM.

As for `Cc1cccc(COc2cc(NC(=O)Cc3cccnc3)ccc2N(C)S(C)(=O)=O)c1`, 93.6 µM corresponded to half-maximal inhibition (IC50).

Compound `CCCCCCOc1cc(NC(=O)Cc2cccnc2)ccc1N(C)S(C)(=O)=O` had an IC50 of 12.1 µM.

In turn, `Cc1ccccc1COc1cc(NC(=O)Cc2ccccn2)ccc1N(C)S(C)(=O)=O` came in with a half-inhibitory concentration (IC50) of 93.9 µM.

`Cc1cccc(COc2cc(NC(=O)C3CCCCC3)ccc2N(C)S(C)(=O)=O)c1` showed an IC50 of 44.2 µM.

For `Cc1cc(C)c(COc2cc(NC(=O)Cc3ccncc3)ccc2N(C)S(C)(=O)=O)c(C)c1`, the IC50 was 13.2 µM.

Compound `CC(C)c1ccc(COc2cc(NC(=O)C3CCCCC3)ccc2N(C)S(C)(=O)=O)cc1` gave an IC50 of 16.1 µM.

Take `CN(c1ccc(NC(=O)Cc2ccncc2)cc1OCc1cc(Cl)ccc1Cl)S(C)(=O)=O`: the IC50 was determined as 7.64 µM.

Consider `CCCCCCOc1cc(NC(=O)Cc2ccncc2)ccc1N(C)S(C)(=O)=O`, for which the IC50 was found to be 9.56 µM.

As to `CC(C)c1ccc(COc2cc(NC(=O)c3ccccc3)ccc2N(C)S(C)(=O)=O)cc1`, 7.93 µM corresponded to half-maximal inhibition (IC50).

`Cc1cc(C)c(COc2cc(NC(=O)C3CCCCC3)ccc2N(C)S(C)(=O)=O)c(C)c1` displayed an IC50 of 18.5 µM.

`Cc1cc(C)c(COc2cc(NC(=O)Cc3cccnc3)ccc2N(C)S(C)(=O)=O)c(C)c1` came in with an IC50 of 10.4 µM.

Consider `Cc1ccccc1COc1cc(NC(=O)C2CCCCC2)ccc1N(C)S(C)(=O)=O`, for which the IC50 is 28.5 µM.

`Cc1cccc(COc2cc(NC(=O)Cc3ccccn3)ccc2N(C)S(C)(=O)=O)c1` registered an IC50 of 14.9 µM.

`Cc1cccc(C)c1COc1cc(NC(=O)Cc2ccccn2)ccc1N(C)S(C)(=O)=O` gave an IC50 of 41.4 µM.

The compound `CS(=O)(=O)Nc1ccc([N+](=O)[O-])cc1Oc1ccccc1` [NIMESULIDE] showed an IC50 of 173 µM.

The values are drawn from ChEMBL document CHEMBL1154651, “Lead optimization of COX-2 inhibitor nimesulide analogs to overcome aromatase inhibitor resistance in breast cancer cells” (Bioorg Med Chem Lett, 2009).
